# Measured values reported in ChEMBL document CHEMBL5724801, “EUbOPEN Chemogenomics Library - Multiplex” (2024).
# Where “and” joins values, the source holds several entries; their conditions need not be identical. Equal entries are not always repeated.
# Test system: U2OS
# Assay: Multiplex assay against U2OS
# Assay type: toxicity, cell-based
# Details: human
# Summary of the method: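 Phenotypes for tubulin, mitochondrial mass and membrane permeability are expressed as per cents of healthy-nucleus cells. Cells were stained live at seeding with Hoechst33342, BioTracker Green Microtubule Cytoskeleton Dye, MitoTracker Red and Annexin V Alexa Fluor 680, then imaged after compound addition on a CQ1 microscope at 37°C and 5% CO2. Machine-learning gating in CellPathfinder separated Hoechst high-intensity objects from normal cells, divided normal cells by nuclear state (healthy, pyknosed, fragmented) and divided pyknosed cells into mitotic or apoptotic.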
# [1] = 12 h, 1 µM, compound concentration 1 uM
# [2] = 12 h, 10 µM, compound concentration 10 uM
# [3] = 24 h, 1 µM, compound concentration 1 uM
# [4] = 24 h, 10 µM, compound concentration 10 uM
# [5] = 48 h, 1 µM, compound concentration 1 uM
# [6] = 48 h, 10 µM, compound concentration 10 uM
smiles,measurement,setting,value
CCc1nn2c(C)cc(C)nc2c1Cc1ccc(-c2nnc(C3CCNCC3)o2)cc1,Population Apoptotic (%),[1],42% and 85%
same,Population Healthy Nuclei (%),[1],60% and 84%
same,Population Hoechst High Intensity Objects (%),[1],3% and 2%
same,Population Membrane Permeable-Phenotype (%),[1],12% and 14%
same,Population Mitochondria Different-Phenotype (%),[1],10% and 17%
same,Population Normal (%),[1],96% and 97%
same,Population Pyknosed Nuclei (%),[1],10% and 6%
same,Population Tubulin-Different-Phenotype (%),[1],11% and 4%
same,Total Cell Count,[1],251 and 110
same,Population Apoptotic (%),[2],68% and 77%
same,Population Fragmented Nuclei (%),[2],24% and 8%
same,Population Healthy Nuclei (%),[2],55% and 76%
same,Population Hoechst High Intensity Objects (%),[2],5% and 2%
same,Population Membrane Permeable-Phenotype (%),[2],26% and 30%
same,Population Mitochondria Different-Phenotype (%),[2],43% and 62%
same,Population Mitotic Cells (%),[2],31% and 22%
same,Population Normal (%),[2],94% and 97%
same,Population Pyknosed Nuclei (%),[2],20% and 14%
same,Population Tubulin-Different-Phenotype (%),[2],28% and 44%
same,Total Cell Count,[2],214 and 129
same,Population Apoptotic (%),[3],80% and 87%
same,Population Fragmented Nuclei (%),[3],26% and 13%
same,Population Healthy Nuclei (%),[3],63% and 80%
same,Population Hoechst High Intensity Objects (%),[3],2% and 3%
same,Population Membrane Permeable-Phenotype (%),[3],4% and 7%
same,Population Mitochondria Different-Phenotype (%),[3],6% and 12%
same,Population Mitotic Cells (%),[3],20% and 12%
same,Population Normal (%),[3],97% and 96%
same,Population Pyknosed Nuclei (%),[3],10% and 6%
same,Population Tubulin-Different-Phenotype (%),[3],3%
same,Total Cell Count,[3],296 and 130
same,Population Apoptotic (%),[4],77% and 71%
same,Population Fragmented Nuclei (%),[4],24% and 15%
same,Population Healthy Nuclei (%),[4],55% and 71%
same,Population Hoechst High Intensity Objects (%),[4],3%
same,Population Membrane Permeable-Phenotype (%),[4],9% and 16%
same,Population Mitochondria Different-Phenotype (%),[4],40% and 61%
same,Population Mitotic Cells (%),[4],22% and 28%
same,Population Normal (%),[4],96%
same,Population Pyknosed Nuclei (%),[4],19% and 13%
same,Total Cell Count,[4],236 and 163
same,Population Apoptotic (%),[5],90% and 85%
same,Population Fragmented Nuclei (%),[5],17% and 12%
same,Population Healthy Nuclei (%),[5],71% and 72%
same,Population Hoechst High Intensity Objects (%),[5],2%
same,Population Membrane Permeable-Phenotype (%),[5],6% and 7%
same,Population Mitochondria Different-Phenotype (%),[5],2% and 6%
same,Population Mitotic Cells (%),[5],10% and 14%
same,Population Normal (%),[5],97%
same,Population Pyknosed Nuclei (%),[5],10% and 14%
same,Population Tubulin-Different-Phenotype (%),[5],4%
same,Total Cell Count,[5],376 and 187
same,Population Apoptotic (%),[6],82% and 75%
same,Population Fragmented Nuclei (%),[6],24% and 12%
same,Population Healthy Nuclei (%),[6],55% and 71%
same,Population Hoechst High Intensity Objects (%),[6],2%
same,Population Membrane Permeable-Phenotype (%),[6],10% and 22%
same,Population Mitochondria Different-Phenotype (%),[6],29% and 31%
same,Population Mitotic Cells (%),[6],17% and 24%
same,Population Normal (%),[6],97%
same,Population Pyknosed Nuclei (%),[6],19% and 15%
same,Total Cell Count,[6],290 and 219
N[C@](CC1c2ccccc2Oc2ccccc21)(C(=O)O)[C@H]1C[C@@H]1C(=O)O,Population Apoptotic (%),[1],80% and 72%
same,Population Fragmented Nuclei (%),[1],22% and 10%
same,Population Healthy Nuclei (%),[1],67% and 79%
same,Population Hoechst High Intensity Objects (%),[1],1%
same,Population Membrane Permeable-Phenotype (%),[1],6% and 1%
same,Population Mitochondria Different-Phenotype (%),[1],2% and 8%
same,Population Mitotic Cells (%),[1],20% and 27%
same,Population Normal (%),[1],98%
same,Population Pyknosed Nuclei (%),[1],9%
same,Population Tubulin-Different-Phenotype (%),[1],4% and 3%
same,Total Cell Count,[1],218 and 114
same,Population Apoptotic (%),[2],84% and 83%
same,Population Fragmented Nuclei (%),[2],18% and 19%
same,Population Healthy Nuclei (%),[2],72% and 76%
same,Population Hoechst High Intensity Objects (%),[2],3% and 0%
same,Population Membrane Permeable-Phenotype (%),[2],5% and 7%
same,Population Mitochondria Different-Phenotype (%),[2],3% and 0%
same,Population Mitotic Cells (%),[2],16%
same,Population Normal (%),[2],96% and 100%
same,Population Pyknosed Nuclei (%),[2],8% and 4%
same,Population Tubulin-Different-Phenotype (%),[2],2%
same,Total Cell Count,[2],295 and 141
same,Population Apoptotic (%),[3],78% and 63%
same,Population Fragmented Nuclei (%),[3],20% and 14%
same,Population Healthy Nuclei (%),[3],70% and 77%
same,Population Hoechst High Intensity Objects (%),[3],1% and 0%
same,Population Membrane Permeable-Phenotype (%),[3],1% and 4%
same,Population Mitochondria Different-Phenotype (%),[3],1% and 5%
same,Population Mitotic Cells (%),[3],21% and 36%
same,Population Normal (%),[3],98% and 99%
same,Population Pyknosed Nuclei (%),[3],8%
same,Population Tubulin-Different-Phenotype (%),[3],1% and 2%
same,Total Cell Count,[3],272 and 137
same,Population Apoptotic (%),[4],80% and 81%
same,Population Fragmented Nuclei (%),[4],13% and 15%
same,Population Healthy Nuclei (%),[4],79% and 77%
same,Population Hoechst High Intensity Objects (%),[4],3% and 0%
same,Population Membrane Permeable-Phenotype (%),[4],3% and 8%
same,Population Mitochondria Different-Phenotype (%),[4],3% and 1%
same,Population Mitotic Cells (%),[4],20% and 18%
same,Population Normal (%),[4],96% and 99%
same,Population Pyknosed Nuclei (%),[4],7% and 6%
same,Population Tubulin-Different-Phenotype (%),[4],1% and 3%
same,Total Cell Count,[4],365 and 164
same,Population Apoptotic (%),[5],89% and 85%
same,Population Fragmented Nuclei (%),[5],14% and 16%
same,Population Healthy Nuclei (%),[5],75% and 72%
same,Population Hoechst High Intensity Objects (%),[5],2% and 1%
same,Population Membrane Permeable-Phenotype (%),[5],3% and 5%
same,Population Mitochondria Different-Phenotype (%),[5],1% and 3%
same,Population Mitotic Cells (%),[5],10% and 15%
same,Population Normal (%),[5],97% and 98%
same,Population Pyknosed Nuclei (%),[5],9% and 10%
same,Population Tubulin-Different-Phenotype (%),[5],1% and 4%
same,Total Cell Count,[5],403 and 190
same,Population Apoptotic (%),[6],90% and 81%
same,Population Fragmented Nuclei (%),[6],15% and 12%
same,Population Healthy Nuclei (%),[6],77% and 78%
same,Population Hoechst High Intensity Objects (%),[6],1% and 0%
same,Population Membrane Permeable-Phenotype (%),[6],4% and 7%
same,Population Mitochondria Different-Phenotype (%),[6],3% and 1%
same,Population Mitotic Cells (%),[6],10% and 18%
same,Population Normal (%),[6],98% and 100%
same,Population Pyknosed Nuclei (%),[6],7% and 9%
same,Population Tubulin-Different-Phenotype (%),[6],2% and 3%
same,Total Cell Count,[6],554 and 238
CSc1ccccc1N1CCN(CCCCCC(=O)NC2CCCc3ccccc32)CC1.Cl (stereo not drawn),Population Apoptotic (%),[1],62% and 36%
same,Population Fragmented Nuclei (%),[1],22% and 24%
same,Population Healthy Nuclei (%),[1],61% and 63%
same,Population Hoechst High Intensity Objects (%),[1],9% and 3%
same,Population Membrane Permeable-Phenotype (%),[1],73% and 51%
same,Population Mitochondria Different-Phenotype (%),[1],71% and 85%
same,Population Mitotic Cells (%),[1],37% and 63%
same,Population Normal (%),[1],90% and 96%
same,Population Pyknosed Nuclei (%),[1],15% and 11%
same,Population Tubulin-Different-Phenotype (%),[1],88% and 72%
same,Total Cell Count,[1],222 and 101
same,Population Apoptotic (%),[2],70% and 84%
same,Population Fragmented Nuclei (%),[2],41% and 23%
same,Population Healthy Nuclei (%),[2],39% and 55%
same,Population Hoechst High Intensity Objects (%),[2],8% and 4%
same,Population Membrane Permeable-Phenotype (%),[2],67% and 60%
same,Population Mitochondria Different-Phenotype (%),[2],90% and 92%
same,Population Mitotic Cells (%),[2],29% and 16%
same,Population Normal (%),[2],91% and 95%
same,Population Pyknosed Nuclei (%),[2],18% and 21%
same,Population Tubulin-Different-Phenotype (%),[2],96% and 98%
same,Total Cell Count,[2],221 and 125
same,Population Apoptotic (%),[3],54% and 58%
same,Population Fragmented Nuclei (%),[3],22% and 25%
same,Population Healthy Nuclei (%),[3],60% and 58%
same,Population Hoechst High Intensity Objects (%),[3],6% and 2%
same,Population Membrane Permeable-Phenotype (%),[3],63% and 46%
same,Population Mitochondria Different-Phenotype (%),[3],63% and 74%
same,Population Mitotic Cells (%),[3],45% and 41%
same,Population Normal (%),[3],94% and 97%
same,Population Pyknosed Nuclei (%),[3],17% and 15%
same,Population Tubulin-Different-Phenotype (%),[3],75% and 63%
same,Total Cell Count,[3],250 and 111
same,Population Apoptotic (%),[4],89% and 94%
same,Population Fragmented Nuclei (%),[4],44% and 19%
same,Population Healthy Nuclei (%),[4],28% and 44%
same,Population Hoechst High Intensity Objects (%),[4],6% and 10%
same,Population Membrane Permeable-Phenotype (%),[4],79% and 90%
same,Population Mitochondria Different-Phenotype (%),[4],81% and 56%
same,Population Mitotic Cells (%),[4],10% and 5%
same,Population Normal (%),[4],93% and 89%
same,Population Pyknosed Nuclei (%),[4],26% and 37%
same,Population Tubulin-Different-Phenotype (%),[4],91% and 97%
same,Total Cell Count,[4],219 and 112
same,Population Apoptotic (%),[5],64% and 95%
same,Population Fragmented Nuclei (%),[5],25% and 28%
same,Population Healthy Nuclei (%),[5],53% and 52%
same,Population Hoechst High Intensity Objects (%),[5],8% and 5%
same,Population Membrane Permeable-Phenotype (%),[5],42% and 41%
same,Population Mitochondria Different-Phenotype (%),[5],56% and 63%
same,Population Normal (%),[5],91% and 94%
same,Population Pyknosed Nuclei (%),[5],21% and 18%
same,Population Tubulin-Different-Phenotype (%),[5],50% and 44%
same,Total Cell Count,[5],272 and 137
same,Population Apoptotic (%),[6],98% and 100%
same,Population Fragmented Nuclei (%),[6],43% and 25%
same,Population Healthy Nuclei (%),[6],18% and 20%
same,Population Hoechst High Intensity Objects (%),[6],15% and 11%
same,Population Membrane Permeable-Phenotype (%),[6],77% and 85%
same,Population Mitochondria Different-Phenotype (%),[6],33% and 45%
same,Population Mitotic Cells (%),[6],1% and 0%
same,Population Normal (%),[6],84% and 88%
same,Population Pyknosed Nuclei (%),[6],38% and 54%
same,Population Tubulin-Different-Phenotype (%),[6],75% and 95%
same,Total Cell Count,[6],232 and 109
